Laboratory results: ChEMBL document CHEMBL1153570, “Synthesis and antitubercular screening of imidazole derivatives” (2009)
Values after ≈ are worked out from the molar mass of the structure shown.

Key:
Type in all cases: functional
[1] = test system: Mycobacterium tuberculosis; experiment: Antimycobacterial activity against Mycobacterium tuberculosis H37Rv by agar microdilution assay
Procedure, shortened: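 H37Rv from L–J medium suspended in 0.85% saline with 0.05% Tween-80. Twofold compound dilutions in OADC-supplemented 7H10 agar slants, preincubated 24 h at 37 °C, then streaked with 5 × 10⁴ bacilli per tube. Incubated at 37 °C and growth read after 30 days against drug-free controls. MIC taken as the concentration giving complete inhibition of colonies.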

[2] = test system: Mycobacterium tuberculosis; experiment: Antimycobacterial activity against Mycobacterium tuberculosis H37Ra after 5 days by microplate alamar blue assay; details: 120 h
Procedure, shortened: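 Log-phase M. tuberculosis H37Ra diluted to final OD550 0.05 in Sauton's medium. Compounds in DMSO, twofold dilutions from […]. Incubated at 37 °C/5% CO2 for 5 days, alamar blue added on day 5, incubated overnight. Fluorescence read-out.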

[3] = test system: Mycobacterium tuberculosis; experiment: Antitubercular activity against Mycobacterium tuberculosis H37Rv after 5 to 8 days by BACTEC radiometric assay
Procedure, shortened: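 H37Rv from L–J slants homogenized with glass beads and adjusted to McFarland 1. Primary inoculum grown in BACTEC 12B vial to GI 500–700, then 0.1 ml added to 4 ml 12B broth containing compound. A 1:100-inoculum control vial was included. Incubated at 37 °C with daily GI readings; read one more day after the 1:100 control reached GI 30.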

Row | Compound | MIC [1] [µg/mL] | MIC [2] [µg/mL] | MIC [3] [µg/mL]
1 | c1ccc(Cn2cnc3ccccc32)cc1 | > 12.5 | > 12.5 | –
2 | Clc1ccc(Cn2ccnc2)cc1Cl | – | > 12.5 | –
3 | CCCCCCNC(=O)Cn1ccnc1 | > 12.5 | 25 (≈ 119 µM) | –
4 | CCOC(=O)CCn1ccnc1 | > 12.5 | – | –
5 | c1cn(CCCCCn2ccnc2)cn1 | > 12.5 | > 12.5 | –
6 | CCOC(=O)Cn1ccnc1 | > 6.25 | > 12.5 | –
7 | C=CCc1cnc(CCC)n1CCCn1ccnc1CCC | 25 (≈ 83.2 µM) | > 12.5 | –
8 | c1cn(CCCn2ccnc2)cn1 | > 12.5 | > 12.5 | –
9 | CCCc1nccn1C(CC(=O)OCC)C1O[C@H]2OC(C)(C)O[C@H]2[C@@H]1OC (stereo not given in full) | 25 (≈ 65.4 µM) | 25 (≈ 65.4 µM) | –
10 | CCCCCCCNC(=O)Cn1ccnc1 | > 12.5 | > 12.5 | –
11 | CCCCNC(=O)Cn1ccnc1 | > 12.5 | > 12.5 | –
12 | OCCn1ccnc1 | > 12.5 | > 12.5 | –
13 | CCOC(=O)CC(C1O[C@H]2OC(C)(C)O[C@H]2[C@@H]1OC)n1ccnc1 (stereo not given in full) | 25 (≈ 73.4 µM) | 25 (≈ 73.4 µM) | –
14 | c1ccc(CNCCn2ccnc2)cc1 | 12.5 (≈ 62.1 µM) | 12.5 (≈ 62.1 µM) | –
15 | CCOC(=O)CC(C1O[C@H]2OC(C)(C)O[C@H]2[C@@H]1OCc1ccccc1)n1ccnc1 (stereo not given in full) | 50 (≈ 120 µM) | 50 (≈ 120 µM) | –
16 | CCCc1nccn1CCCn1ccnc1CCC | – | > 12.5 | 6.25 (≈ 24 µM)
17 | O=C(Cn1ccnc1)NCc1ccccc1 | > 12.5 | > 12.5 | –
18 | CCCc1nccn1C(CC(=O)OCC)C1O[C@H]2OC(C)(C)O[C@H]2[C@@H]1OCc1ccccc1 (stereo not given in full) | 50 (≈ 109 µM) | 50 (≈ 109 µM) | –
19 | Clc1ccc(Cn2cnc3ccccc32)cc1Cl | > 12.5 | > 12.5 | –
20 | CC[C@@H](CO)NCCN[C@@H](CC)CO [ETHAMBUTOL] | 1.5 (≈ 7.34 µM) | 1.5 (≈ 7.34 µM) | –
21 | NNC(=O)c1ccncc1 [ISONIAZID] | 0.65 (≈ 4.74 µM) | 0.65 (≈ 4.74 µM) | –
